From ChEMBL document CHEMBL1221342, “Synthesis and in vitro antitumor activity of new 4,5-dihydropyrazole derivatives” (Bioorg Med Chem, 2010)

Assays:
[1] = tested on: CCRF-CEM; test: Growth inhibition of human CCRF-CEM cells after 48 hrs by SRB assay; assay type: functional
Summary of the method: (§1)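 NCI 60-cell-line screen. Cells grown in RPMI1640 with 5% fetal calf serum and 2 mM L-glutamine, with inoculum density set by cell line. Preincubated 24 h, then given compound in DMSO at 10^-4 to 10^-8 M (five 10-fold steps) for 48 h continuous exposure. Growth measured by SRB protein assay. GI50, TGI and LC50 reported as –log molar.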

[2] = tested on: HL-60(TB); test: Growth inhibition of human HL-60(TB) cells after 48 hrs by SRB assay; assay type: functional; details: HL-60, 48 h
Summary of the method: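 NCI 60-cell-line screen: cells grown in RPMI1640 with 5% fetal calf serum and 2 mM L-glutamine, preincubated 24 h, then exposed to compound in DMSO at five concentrations (10^-4 to 10^-8 M) for 48 h continuous exposure. Growth estimated by sulforhodamine B protein assay; reported as pGI50 (-log molar concentration inhibiting net cell growth by 50%).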

[3] = tested on: MOLT-4; test: Growth inhibition of human MOLT4 cells after 48 hrs by SRB assay; assay type: functional; details: MOLT-4, 48 h; summary of the method: as §1
[4] = tested on: SR; test: Growth inhibition of human SR cells after 48 hrs by SRB assay; assay type: functional; summary of the method: as §1
[5] = tested on: EKVX; test: Growth inhibition of human EKVX cells after 48 hrs by SRB assay; assay type: functional; summary of the method: as §1
[6] = tested on: NCI-H460; test: Growth inhibition of human NCI-H460 cells after 48 hrs by SRB assay; assay type: functional; details: NCI-H460, 48 h; summary of the method: as §1
[7] = tested on: HCT-116; test: Growth inhibition of human HCT116 cells after 48 hrs by SRB assay; assay type: functional; details: HCT-116, 48 h; summary of the method: as §1
[8] = tested on: HCT-15; test: Growth inhibition of human HCT15 cells after 48 hrs by SRB assay; assay type: functional; details: HCT-15, 48 h; summary of the method: as §1
[9] = tested on: KM12; test: Growth inhibition of human KM12 cells after 48 hrs by SRB assay; assay type: functional; details: KM12, 48 h; summary of the method: as §1
[10] = tested on: SW-620; test: Growth inhibition of human SW620 cells after 48 hrs by SRB assay; assay type: functional; details: SW-620, 48 h; summary of the method: as §1
[11] = tested on: SF-268; test: Growth inhibition of human SF268 cells after 48 hrs by SRB assay; assay type: functional; details: SF-268, 48 h; summary of the method: as §1
[12] = tested on: SF-539; test: Growth inhibition of human SF539 cells after 48 hrs by SRB assay; assay type: functional; details: SF-539, 48 h; summary of the method: as §1
[13] = tested on: SNB-75; test: Growth inhibition of human SNB75 cells after 48 hrs by SRB assay; assay type: functional; details: SNB-75, 48 h; summary of the method: as §1
[14] = tested on: U-251; test: Growth inhibition of human U251 cells after 48 hrs by SRB assay; assay type: functional; details: U-251, 48 h; summary of the method: as §1
[15] = tested on: Malme-3M; test: Growth inhibition of human MALME-3M cells after 48 hrs by SRB assay; assay type: functional; details: read-out: pTGI (converted); summary of the method: as §1
[16] = tested on: SK-MEL-2; test: Growth inhibition of human SK-MEL-2 cells after 48 hrs by SRB assay; assay type: functional; details: SK-MEL-2, 48 h; summary of the method: as §1
[17] = tested on: MDA-MB-435; test: Growth inhibition of human MDA-MB-435 cells after 48 hrs by SRB assay; assay type: functional; details: MDA-MB-435, 48 h; summary of the method: as §1
[18] = tested on: SK-MEL-5; test: Growth inhibition of human SK-MEL-5 cells after 48 hrs by SRB assay; assay type: functional; details: SK-MEL-5, 48 h; summary of the method: as §1
[19] = tested on: UACC-62; test: Growth inhibition of human UACC62 cells after 48 hrs by SRB assay; assay type: functional; details: UACC-62, 48 h; summary of the method: as §1
[20] = tested on: OVCAR-4; test: Growth inhibition of human OVCAR4 cells after 48 hrs by SRB assay; assay type: functional; details: OVCAR-4, 48 h; summary of the method: as §1
[21] = tested on: NCI/ADR-RES; test: Growth inhibition of human NCI/ADR-RES cells after 48 hrs by SRB assay; assay type: functional; summary of the method: as §1
[22] = tested on: SK-OV-3; test: Growth inhibition of human SKOV3 cells after 48 hrs by SRB assay; assay type: functional; details: SK-OV-3, 48 h; summary of the method: as §1
[23] = tested on: 786-0; test: Growth inhibition of human 786-0 cells after 48 hrs by SRB assay; assay type: functional; details: 786-0, 48 h; summary of the method: as §1
[24] = tested on: A498; test: Growth inhibition of human A498 cells after 48 hrs by SRB assay; assay type: functional; details: A498, 48 h; summary of the method: as §1
[25] = tested on: RXF 393; test: Growth inhibition of human RXF393 cells after 48 hrs by SRB assay; assay type: functional; details: RXF 393, 48 h; summary of the method: as §1
[26] = tested on: TK-10; test: Growth inhibition of human TK10 cells after 48 hrs by SRB assay; assay type: functional; details: TK-10, 48 h; summary of the method: as §1
[27] = tested on: UO-31; test: Growth inhibition of human UO31 cells after 48 hrs by SRB assay; assay type: functional; details: UO-31, 48 h; summary of the method: as §1
[28] = tested on: PC-3; test: Growth inhibition of human PC3 cells after 48 hrs by SRB assay; assay type: functional; details: PC-3, 48 h; summary of the method: as §1
[29] = tested on: DU-145; test: Growth inhibition of human DU145 cells after 48 hrs by SRB assay; assay type: functional; details: DU-145, 48 h; summary of the method: as §1
[30] = tested on: MCF7; test: Growth inhibition of human MCF7 cells after 48 hrs by SRB assay; assay type: functional; details: MCF7, 48 h; summary of the method: as §1
[31] = tested on: BT-549; test: Growth inhibition of human BT549 cells after 48 hrs by SRB assay; assay type: functional; details: BT-549, 48 h, read-out: pTGI (converted); summary of the method: as §1
[32] = tested on: T47D; test: Growth inhibition of human T47D cells after 48 hrs by SRB assay; assay type: functional; details: read-out: pTGI (converted); summary of the method: as §1
[33] = tested on: MDA-MB-468; test: Growth inhibition of human MDA-MB-468 cells after 48 hrs by SRB assay; assay type: functional; details: MDA-MB-468, 48 h; summary of the method: as §1
[34] = tested on: NCI-H460; test: Cytotoxicity against human NCI-H460 cells after 72 hrs by SRB assay; assay type: functional, cell-based; details: NCI-H460, 72 h
Summary of the method: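 NCI-H460 (ATCC) cells seeded in 96-well plates in growth medium. Scalar drug concentrations added 24 h after plating, then 72 h exposure. Surviving cells stained with sulforhodamine B, OD read at 570 nm. IC50 (50% growth inhibition) fitted from dose–response curves. Mean ± SE of at least three independent experiments.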

`COc1cc(C2CC(c3cccc(Br)c3)=NN2C(C)=O)cc(OC)c1OC` (centres undefined) was tested, and the GI50 [1] was 316 nM, the TGI ([1]; read-out: pTGI (converted)) was 2000 nM and the GI50 [2] was 251 nM. The TGI ([2]; read-out: pTGI (converted)) was 501 nM, the GI50 [3] was 316 nM and the TGI ([3]; read-out: pTGI (converted)) was 1580 nM. The GI50 [4] was 39.8 nM, the TGI ([4]; read-out: pTGI (converted)) was over 100000 nM and the GI50 [5] was 631 nM. It also gave a TGI ([5]; read-out: pTGI (converted)) of over 100000 nM, a GI50 [6] of 316 nM and a TGI ([6]; read-out: pTGI (converted)) of 12600 nM. The GI50 [7] was 501 nM, the TGI ([7]; read-out: pTGI (converted)) was over 100000 nM and the GI50 [8] was 316 nM. The TGI ([8]; read-out: pTGI (converted)) was 31600 nM, the GI50 [9] was 316 nM and the TGI ([9]; read-out: pTGI (converted)) was 20000 nM. It also gave a GI50 [10] of 316 nM, a TGI ([10]; read-out: pTGI (converted)) of over 100000 nM and a GI50 [11] of 1000 nM. The TGI ([11]; read-out: pTGI (converted)) was 79400 nM, the GI50 [12] was 316 nM and the TGI ([12]; read-out: pTGI (converted)) was 10000 nM. It also gave a GI50 [13] of 398 nM, a TGI ([13]; read-out: pTGI (converted)) of over 100000 nM and a GI50 [14] of 501 nM. The TGI ([14]; read-out: pTGI (converted)) was 31600 nM, the TGI [15] was 50100 nM and the GI50 [16] was 20000 nM. For the same compound, the TGI ([16]; read-out: pTGI (converted)) was 79400 nM, the GI50 [17] was 50.1 nM and the TGI ([17]; read-out: pTGI (converted)) was 251 nM. For the same compound, the GI50 [18] was 251 nM, the TGI ([18]; read-out: pTGI (converted)) was 12600 nM and the GI50 [19] was 200 nM. For the same compound, the TGI ([19]; read-out: pTGI (converted)) was 20000 nM, the GI50 [20] was 631 nM and the TGI ([20]; read-out: pTGI (converted)) was over 100000 nM. For the same compound, the GI50 [21] was 398 nM, the TGI ([21]; read-out: pTGI (converted)) was over 100000 nM and the GI50 [22] was 501 nM. It also gave a TGI ([22]; read-out: pTGI (converted)) of 63100 nM, a GI50 [23] of 794 nM and a TGI ([23]; read-out: pTGI (converted)) of over 100000 nM. It also gave a GI50 [24] of 398 nM, a TGI ([24]; read-out: pTGI (converted)) of 3980 nM and a GI50 [25] of 251 nM. The TGI ([25]; read-out: pTGI (converted)) was 1000 nM, the GI50 [26] was 12600 nM and the TGI ([26]; read-out: pTGI (converted)) was 63100 nM. It also gave a GI50 [27] of 12600 nM, a TGI ([27]; read-out: pTGI (converted)) of over 100000 nM and a GI50 [28] of 200 nM. It also gave a TGI ([28]; read-out: pTGI (converted)) of 31600 nM, a GI50 [29] of 398 nM and a TGI ([29]; read-out: pTGI (converted)) of 12600 nM. It also gave a GI50 [30] of 158 nM, a TGI ([30]; read-out: pTGI (converted)) of 15800 nM and a TGI [31] of 39800 nM. The TGI [32] was 39800 nM, the GI50 [33] was 200 nM and the TGI ([33]; read-out: pTGI (converted)) was over 100000 nM. The IC50 [34] was 350 nM.
